Screens (PubChem BioAssay)
Ecoli rRNA inh – selective bacterial rRNA inhibition in E. coli | E. coli WT GFP vs humanized-ribosome RFP mutants, fluorescence, 24 h; hits give low values; DMSO median 0, no signal -100 | GFP signal change (wild-type ribosome), % (concentration not given with the values) | 350,000 tested, 1.6% active | AID 720706;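 active = significant combined selectivity score with lowered wild-type GFP, culture density cut under 30%, mutant RFP and density less affected; inactive = any of these conditions unmet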
INS-1E GSIS act – GLuc luminescence reporter in INS-1E cells, primary screen for activators of glucose-dependent secretion of insulin | 370,000 tested, 0.61% active | INS-1E GLuc reporter insulin secretion, 2-3 h | activation, % at 16.6 µM;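 active = lowest replicate activation of at least 40%, so every replicate reaches that level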;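 also: 0% = median of neutral control wells and 100% = median of IBMX positive control wells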
miR122 inh – inhibitors of miR-122 in Huh7 cells. AID 602342. activation (reporter increase), % at 12.5 µM. 340,000 tested, 0.3% active. Huh7 miR-122 Renilla luciferase sensor, 48 h; neutral wells = 0, positive control = 100;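 active = mean replicate activation score at least 90 and every replicate individually at or above 90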;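 also: higher luciferase means less miR-122 activity so hits act as miR-122 inhibitors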
Cneo AK release – causes C. neoformans cell lysis | 360,000 tested, 0.2% active | AID 651654 | adenylate kinase release luminescence, 4 h; normalised: neutral wells 0, clomiphene wells 100 | lysis activity, % at 15 µM;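 active = mean lysis activity across replicates of at least 80%, whatever share of replicates individually reach that level; inactive = mean lysis activity below 80%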
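Test system: log-phase Cryptococcus neoformans yeast cells. Input: 5 × 10^6 yeast cells/mL. Medium: fresh YPD growth medium. Doses: single dose. Incubation: static 4 h at 37 °C with compound, 1 h detection. Measured by: luminescent adenylate kinase detection reagent. Read-out: signal increase indicating cell lysis. Benchmarks: Clomiphene.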
Env fusion inh – HIV envelope-mediated fusion inhibition; HeLa-JRFL Env/CEM21 cell fusion, luciferase; inhibition, % at 12.3 µM; 360,000 tested, 1.1% active; AID 651610;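 active = mean replicate inhibition score of at least 50 and every replicate individually at or above 50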;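 also: 0% = plate neutral controls and 100% = maraviroc near 300 nM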
F508del corr – CFTR F508del correction in bronchial cells; CFBE cells, YFP halide quenching; stimulated with forskolin plus potentiator P3; % fluorescence drop versus neutral controls; activity (quench increase), % at 7.58 µM; 350,000 tested, 0.36% active; AID 720511;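 active = mean added fluorescence quench of at least 8% versus neutral control, with both replicates also reaching 8%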;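 also: cells transiently co-express mutant CFTR-F508del with the halide-sensitive YFP; corrector assay measuring rescue of mutant channel to the surface after 24 h compound exposure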
* hit, by the source's call; x = not tested or not shown; ! = not confirmed by another sample; [ ] = dose if it differs, or a comment. Shown are actives, neighbours in structure and some others; about 3.1% of the full set was active somewhere.

SMILES	Ecoli rRNA inh	INS-1E GSIS act	miR122 inh	Cneo AK release	Env fusion inh	F508del corr
Cc1ccc(S(=O)(=O)NCCC(=O)OCC(=O)Nc2cccc(Cl)c2)cc1	x	-18.6	-9.6	-2.4	x	0.6
Clc1ccc(SCc2cc(N3CCOCC3)nc(-c3ccccn3)n2)cc1	-59.9	-57.7	x	x	19.2	8.1*
COc1cccc(NC(=O)C[C@H]2CC[C@H]3[C@@H](COc4ccc(NC(=O)C5CCOCC5)cc4C(=O)N3C)O2)c1	-3.9	-2.5	0.0[16.7 µM]	0.9	10.6[16.7 µM]	0.1
O=C(O)C1=C[C@@H](O)[C@@H](O)[C@H](O)C1	x	x	-3.4	0.7	-7.8	9.7*
C[C@@H]1CN([C@@H](C)CO)C(=O)c2cc(NC(=O)Nc3ccccc3)ccc2O[C@@H]1CN(C)C(=O)Nc1ccc(C(F)(F)F)cc1	-14.7	-25.5	-13.5[16.7 µM]	1.0	11.9[16.7 µM]	-0.4
COc1ccc(-c2nc(CN3CCN(Cc4cccc(Cl)c4)CC3)c(C)o2)cc1	-33.1*	-34.4	-1.3	5.7	11.5	2.1
Cc1ccccc1NC(=O)Nc1cc(-c2ccccc2)nn1C	-3.0	-9.4	-0.2	x	9.0	x
CN1C(=O)c2cc(NC(=O)NC3CCCC3)ccc2OC[C@@H]2O[C@H](CC(=O)NCC3CC3)CC[C@@H]21	2.5	-8.1	20.0[16.7 µM]	-3.1	-0.6[16.7 µM]	-1.6
CCC(=O)N(C)C[C@H]1Oc2cc(-c3ccccc3)ccc2S(=O)(=O)N([C@H](C)CO)C[C@H]1C	-6.7	2.2	-23.0[16.7 µM]	88.5*	4.1[16.7 µM]	4.3
Cc1cc(C(=O)COc2ccc(Cl)cc2Br)c(C)n1C	-45.5*	-10.6	x	x	-3.5	-1.0
COc1ccc(CNCC(O)(c2ccc(Cl)cc2)c2ccc(Cl)cc2)cc1OC	x	x	-7.3	-0.2	63.0*	x
C[C@@H]1CN([C@H](C)CO)C(=O)c2cc(NC(=O)C3CC3)ccc2O[C@@H]1CN(C)CC1CCCCC1	1.3	15.5	-4.2[16.7 µM]	6.7	6.1[16.7 µM]	2.0
CNC(=O)C[C@@H]1CC[C@H]2[C@H](COc3ccc(NS(=O)(=O)c4ccccc4C)cc3C(=O)N2C)O1	-2.7	1.2	8.1[16.7 µM]	-13.2	19.2[16.7 µM]	-0.2
C[C@H]1CNC(=O)c2c(C(=O)N3CCN(C(=O)OC(C)(C)C)CC3)ncn21	8.2	-57.0	9.2	-1.7	71.7*	-0.7
CS(=O)(=O)N1CCc2cc(C(=O)N3CCN(c4ccccc4)CC3)ccc21	2.0	-2.0	-0.6	-0.4	-7.5	2.5
COCC(=O)N1[C@@H](CO)[C@@H](c2ccccc2)C12CN(Cc1ccccc1)C2	0.5	-9.8	x	x	x	0.7
CCc1cc2cc3c(cc2nc1SCC(=O)Nc1nnc(C)s1)OCCO3	24.4	7.1	-3.9	3.5	x	1.6
CO[C@H]1CN(C)C(=O)c2cccc(C#N)c2OCC[C@@H]2CC[C@@H](OC)[C@H](CN(C)C(=O)[C@@H]1C)O2	0.3	-2.0	x	3.5	4.7[16.7 µM]	x
Cc1noc(C)c1NC(=O)Nc1cccc2c1O[C@@H](CN(C)C(=O)Nc1ccc3c(c1)OCO3)[C@@H](C)CN([C@H](C)CO)C2=O	-28.2*!	-8.5	-1.3	4.9	-39.9	6.0
CCc1ccc(-c2cc(C(=O)N/N=C/c3ccco3)[nH]n2)cc1	-19.6*	-5.4	x	x	3.6	-3.2
O=c1[nH]c2cc(Cl)ccc2n(CCNc2ncc(C(F)(F)F)cc2Cl)c1=O	x	71.6*	-6.9	x	x	x
CN(C)C(=O)C[C@H]1CC[C@H](NS(=O)(=O)c2ccccc2)[C@@H](CO)O1	-1.2	11.1	x	-1.6	3.5[16.7 µM]	1.7
c1ccc(CN2CCC(=NNc3nc4ccccc4[nH]3)CC2)cc1	-26.6	-27.5	3.4	3.3	19.7	x
C[C@H]1CN([C@@H](C)CO)C(=O)c2cccc(NC(=O)C3CC3)c2O[C@@H]1CN(C)Cc1ccc(C(F)(F)F)cc1	-4.9	-8.5	113.0*[16.7 µM]	-0.8	-4.9[16.7 µM]	2.0
CNC[C@@H]1Oc2ccc(NS(C)(=O)=O)cc2CC(=O)N([C@@H](C)CO)C[C@H]1C	-1.3	15.2	-3.2[16.7 µM]	-0.6	-3.1[16.7 µM]	0.9
SMILES	Ecoli rRNA inh	INS-1E GSIS act	miR122 inh	Cneo AK release	Env fusion inh	F508del corr
CCN(CC)c1ccc(NC(=O)CCCCC(=O)Nc2ccc(N(CC)CC)cc2)cc1	3.3	1.5	-6.3	-1.3	61.2*	0.4
COC(=O)C[C@@H]1C[C@H]2c3cc(NS(=O)(=O)c4cccc(OC)c4)ccc3O[C@H]2[C@@H](CO)O1	-1.4	6.7	-2.9[16.7 µM]	-2.1	59.6*[16.7 µM]	0.4
C[C@H](CO)N1C[C@H](C)[C@@H](CN(C)C(=O)C2CC2)Oc2cc(-c3cccc(F)c3)ccc2S1(=O)=O	-7.1	-7.8	x	-2.0	26.6[16.7 µM]	-3.5
COc1ccccc1/C=C1\SC(=S)N(CCC(=O)N2CCN(C)CC2)C1=O	-18.8*	-5.0	3.8	-0.5	-2.4	-0.4
CNC(=O)[C@@]1(C)C=C[C@@H](Cc2ccccc2)N1C(=O)OC	x	7.8	132.9*	1.1	-29.8	-0.5
O=C(Nc1ccccc1)N1C[C@H]2[C@@H](c3ccccc31)[C@@H](CO)N2C(=O)c1ccccn1	2.6	9.5	132.1*[16.7 µM]	8.5	x	0.8
C[C@@H]1CCCCO[C@H](CN(C)CC2CC2)[C@H](C)CN([C@@H](C)CO)C(=O)c2cc(NC(=O)c3ccccc3)ccc2O1	-1.9	-7.4	-2.2[16.7 µM]	12.9	0.8[16.7 µM]	0.0
COc1ccc(Cc2nc(-c3ccc(-n4cccc4)cc3)no2)cc1OC	-9.4	55.7*	-1.4	-1.9	30.6	3.9
CC1(c2ccc(OCC#N)cc2)C=C(c2ccc(OCC#N)cc2)n2nc(C(F)(F)F)nc2N1 (stereo not given)	-26.8*	-1.3	x	x	11.8	3.8
Cc1ccc(Nc2nc(CSc3nnc(-c4ccncc4)n3C)cs2)cc1	x	5.1	1.9	-24.6	-5.8	x
C[C@@H]1CN([C@H](C)CO)C(=O)c2cccc(N(C)C)c2O[C@H]1CN(C)Cc1ccccc1	1.4	28.6	1.3[16.7 µM]	3.6	5.4[16.7 µM]	-0.3
C[C@@H]1CN([C@H](C)CO)C(=O)Cc2cc(NC(=O)Cc3cn(C)c4ccccc34)ccc2O[C@H]1CN(C)C(=O)Nc1ccc(F)cc1	2.7	-1.9	-1.6[16.7 µM]	x	-59.9[16.7 µM]	-1.4
CSCCC(=O)NC1CC(C)(C)Cc2c1cnn2-c1ccccc1C (stereo not given)	-2.9	-10.0	-0.8	0.5	0.5	-3.0
CCOC(=O)Cc1csc(NC(=O)c2ccc(C)cc2)n1	-13.3	-11.2	x	x	1.2	2.5
CCCCc1nc(N)c(C#N)c(-c2ccco2)c1CCC	-6.6	61.6*	-3.7	2.4	x	1.8
Fc1ccc(COc2ccc(Br)cc2CNCc2ccncc2)cc1	x	-15.8	-6.7	-6.1	34.8	x
CCCC(=O)Nc1ccc(C(=O)NNC(=S)NC(=O)c2ccc(Br)o2)cc1	-26.6*	9.5	x	x	17.3	-2.5
